This is an account of results in ChEMBL document CHEMBL3877241 (J Med Chem, 2016).

Active and inactive are the calls of the source. The calls are words filed in the database; no cut-off is given here.

Data set [1] deals with Mitogen-activated protein kinase 8 (Homo sapiens, UniProt P45983). Nature of the data set: Inhibition of full length human MAPK8 (M1 to Q384 residues) expressed in mammalian expression system assessed as residual activity at 100 nM by KINOMEScan assay relative to control. In a few lines:
(§1)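 DiscoveRx KINOMEscan competition binding against ATP sites in a 97-kinase panel, with compound at 100 nM. Binding reported as % of control.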

Data set [2] deals with Tyrosine-protein kinase JAK3 (Homo sapiens) (UniProt P52333). Kind of data set: Inhibition of JAK3 (unknown origin) at 0.1 uM preincubated for 20 mins followed by [33P]ATP addition measured after 120 mins by Hotspot assay relative to control. In a few lines:
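Radiometric HotSpot kinase assay. Buffer: 20 mM HEPES pH 7.5, 10 mM MgCl2, 1 mM EGTA, 0.02% Brij35, 0.02 mg/mL BSA, 0.1 mM Na3VO4, 2 mM DTT, 1% DMSO. Compound added about 20 min before ATP/[33P]ATP (10 μM final). Reactions run 120 min at 25 °C, spotted on P81 filters and washed in phosphoric acid. Activity expressed relative to DMSO after background subtraction. Single-concentration panel at 100 nM in duplicate.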

The test system of data set [3] is MOLM-14. Nature of the data set: Induction of apoptosis in human MOLM14 cells assessed as necrotic cells at 1.5 uM after 48 hrs by Annexin-V FITC/propidium iodide staining based flow cytometry (reference value: 0.1%). The class given is functional. (A flow cytometer gives signals particle by particle.)
Data set [4] relates to Tyrosine-protein kinase JAK2 (Homo sapiens), O60674 [V617F]. Nature of the data set: Induction of JAK2 V617F mutant phosphorylation at Y1007/8 residues in HEL 92.1.7 cells at 0.1 to 1 uM after 1 hr by immunoblot method. The class given is cell-based. Put shortly: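 HEL92.1.7 cells seeded at 5x10^5/mL and treated 1 h at 0, 0.1, 0.5 and 1 μM. Lysed in RIPA with phosphatase/protease inhibitors, run on 10% SDS-PAGE and blotted to PVDF. Probed for acetyl-tubulin, acetyl-H3 (Lys9/Lys14), p-JAK2 (Y1007/1008) and p-STAT5 (Tyr694); membranes re-probed for tubulin, H3, JAK2 and STAT5. Quantified by densitometry.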
Chain of Tyrosine-protein kinase JAK2 (Homo sapiens), O60674 [V617F] (O60674 whole entry V617F): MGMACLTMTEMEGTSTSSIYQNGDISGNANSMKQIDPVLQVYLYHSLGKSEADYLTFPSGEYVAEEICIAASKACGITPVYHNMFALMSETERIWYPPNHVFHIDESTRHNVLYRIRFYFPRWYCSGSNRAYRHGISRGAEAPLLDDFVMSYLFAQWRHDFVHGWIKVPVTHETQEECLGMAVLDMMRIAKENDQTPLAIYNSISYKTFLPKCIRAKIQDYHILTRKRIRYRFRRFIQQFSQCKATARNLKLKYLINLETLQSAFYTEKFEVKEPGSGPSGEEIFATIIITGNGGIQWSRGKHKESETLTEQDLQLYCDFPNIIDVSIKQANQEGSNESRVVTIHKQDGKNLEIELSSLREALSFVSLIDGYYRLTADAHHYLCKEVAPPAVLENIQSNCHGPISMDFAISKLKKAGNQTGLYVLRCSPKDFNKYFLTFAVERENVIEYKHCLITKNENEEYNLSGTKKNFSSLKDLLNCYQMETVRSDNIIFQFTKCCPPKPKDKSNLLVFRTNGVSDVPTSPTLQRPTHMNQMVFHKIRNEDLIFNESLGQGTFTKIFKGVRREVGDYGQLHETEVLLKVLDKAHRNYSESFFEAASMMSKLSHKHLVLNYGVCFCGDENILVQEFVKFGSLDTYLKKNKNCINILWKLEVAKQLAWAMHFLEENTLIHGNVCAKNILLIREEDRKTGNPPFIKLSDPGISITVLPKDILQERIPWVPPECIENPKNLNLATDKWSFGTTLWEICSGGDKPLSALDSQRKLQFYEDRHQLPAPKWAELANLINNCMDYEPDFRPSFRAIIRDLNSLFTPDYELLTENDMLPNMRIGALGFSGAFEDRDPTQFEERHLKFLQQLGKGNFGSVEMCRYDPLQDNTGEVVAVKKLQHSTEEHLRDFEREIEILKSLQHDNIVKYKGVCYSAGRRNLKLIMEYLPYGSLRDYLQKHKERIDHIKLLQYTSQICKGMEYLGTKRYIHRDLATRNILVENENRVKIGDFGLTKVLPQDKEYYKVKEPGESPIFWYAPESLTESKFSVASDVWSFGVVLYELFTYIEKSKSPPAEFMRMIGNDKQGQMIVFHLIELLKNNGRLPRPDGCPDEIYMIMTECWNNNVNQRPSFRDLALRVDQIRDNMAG
In general terms: In western blotting, separated proteins are transferred to a membrane and probed.

Data set [5] in a line: Antiproliferative activity against human NKYS cells after 48 hrs by CellTiter-Glo assay. The class given is functional, cell-based. (In ATP-based viability assays light output follows the ATP content of the culture.)
Data set [6] can be described thus: Apparent intrinsic clearance in rat liver microsomes at 3 uM preincubated for 5 mins followed by NADPH addition measured after 45 mins by LC-MS/MS analysis. The class given is ADME. The conditions noted are these: read-out: CLH(app). Put shortly: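 Male and female rat liver microsomes (0.3 mg protein/mL final) with compound at 3 μM final in 0.1 M phosphate buffer pH 7.4. Preincubated 5 min at 37 °C, then started with NADPH (1 mM final). Sampled at 0, 5, 10, 15, 30 and 45 min and quenched with cold acetonitrile containing internal standard. Read by LC-MS/MS; run in triplicate; midazolam (3 μM) as positive control.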

In data set [7] the target is Tyrosine-protein kinase JAK2 (Homo sapiens, UniProt O60674). Nature of the data set: Inhibition of human JAK2 JH1 catalytic domain (A829 to G1132 residues) expressed in mammalian expression system assessed as residual activity at 100 nM by KINOMEScan assay relative to control. Put shortly: as §1
Chain of Tyrosine-protein kinase JAK2 (O60674 whole entry, the tested form may be a part): as the sequence (O60674 whole entry V617F) above, with F617V counted along it
Data set [8] deals with Polyamine deacetylase HDAC10 (Homo sapiens, UniProt Q969S8). Kind of data set: Inhibition of HDAC10 (unknown origin) preincubated with enzyme followed by fluorogenic Arg-His-Lys-Lys(Ac)-AMC substrate addition measured after 2 hrs by fluorescence assay.
Chain of Polyamine deacetylase HDAC10 (Q969S8 whole entry): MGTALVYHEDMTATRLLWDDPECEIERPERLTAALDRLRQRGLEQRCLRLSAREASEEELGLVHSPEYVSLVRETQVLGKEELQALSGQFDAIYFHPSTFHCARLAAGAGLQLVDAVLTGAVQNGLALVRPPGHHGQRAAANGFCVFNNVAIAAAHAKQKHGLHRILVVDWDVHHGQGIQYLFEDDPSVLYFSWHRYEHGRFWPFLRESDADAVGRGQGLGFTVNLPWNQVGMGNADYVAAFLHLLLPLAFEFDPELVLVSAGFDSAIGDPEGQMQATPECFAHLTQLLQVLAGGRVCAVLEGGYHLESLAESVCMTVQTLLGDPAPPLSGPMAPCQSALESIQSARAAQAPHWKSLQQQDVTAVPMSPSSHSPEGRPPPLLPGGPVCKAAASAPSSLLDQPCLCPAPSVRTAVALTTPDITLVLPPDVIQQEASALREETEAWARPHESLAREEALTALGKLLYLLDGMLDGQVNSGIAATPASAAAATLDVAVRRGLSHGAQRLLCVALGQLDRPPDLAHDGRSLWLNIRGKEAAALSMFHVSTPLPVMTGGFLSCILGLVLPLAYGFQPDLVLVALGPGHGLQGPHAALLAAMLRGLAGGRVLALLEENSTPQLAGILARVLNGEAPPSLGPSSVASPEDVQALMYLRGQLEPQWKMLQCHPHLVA
Data set [9] is described as follows: Antiproliferative activity against human KHYG cells after 48 hrs by CellTiter-Glo assay. The class given is functional, cell-based.
A short description of data set [10]: Antiproliferative activity against human HL60 cells. It is filed as functional, cell-based. The conditions noted are these: HL-60.

Chain of Tyrosine-protein kinase JAK3 (Homo sapiens) (P52333 whole entry): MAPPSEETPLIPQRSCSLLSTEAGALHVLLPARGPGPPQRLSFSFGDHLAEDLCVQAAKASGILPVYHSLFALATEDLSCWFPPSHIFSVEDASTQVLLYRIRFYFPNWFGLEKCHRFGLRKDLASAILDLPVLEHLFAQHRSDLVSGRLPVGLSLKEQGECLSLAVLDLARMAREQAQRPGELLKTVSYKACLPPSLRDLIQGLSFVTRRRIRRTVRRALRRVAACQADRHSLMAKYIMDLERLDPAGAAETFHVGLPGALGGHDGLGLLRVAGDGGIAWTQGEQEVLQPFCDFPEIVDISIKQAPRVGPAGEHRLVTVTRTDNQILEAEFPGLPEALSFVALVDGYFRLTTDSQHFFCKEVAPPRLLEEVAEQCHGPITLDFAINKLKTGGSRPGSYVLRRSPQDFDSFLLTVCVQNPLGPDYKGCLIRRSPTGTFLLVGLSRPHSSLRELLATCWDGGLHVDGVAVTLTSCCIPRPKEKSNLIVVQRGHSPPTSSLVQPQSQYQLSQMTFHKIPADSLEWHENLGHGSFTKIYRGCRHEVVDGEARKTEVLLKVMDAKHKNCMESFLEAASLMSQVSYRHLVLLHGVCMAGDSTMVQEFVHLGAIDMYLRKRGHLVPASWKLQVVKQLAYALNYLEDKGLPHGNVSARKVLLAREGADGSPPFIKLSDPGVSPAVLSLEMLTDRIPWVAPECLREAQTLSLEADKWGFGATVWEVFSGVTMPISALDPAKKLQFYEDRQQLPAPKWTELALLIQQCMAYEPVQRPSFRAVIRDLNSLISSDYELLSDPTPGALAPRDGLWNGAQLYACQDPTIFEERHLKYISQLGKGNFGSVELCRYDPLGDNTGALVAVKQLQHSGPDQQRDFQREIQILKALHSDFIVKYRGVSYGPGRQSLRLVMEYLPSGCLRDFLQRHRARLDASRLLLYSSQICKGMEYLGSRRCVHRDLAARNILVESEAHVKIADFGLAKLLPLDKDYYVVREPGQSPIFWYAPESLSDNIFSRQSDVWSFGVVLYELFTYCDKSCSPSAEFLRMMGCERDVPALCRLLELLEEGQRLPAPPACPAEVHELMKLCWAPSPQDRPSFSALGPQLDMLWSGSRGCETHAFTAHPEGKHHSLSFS
Chain of Mitogen-activated protein kinase 8 (P45983 whole entry, the tested form may be a part): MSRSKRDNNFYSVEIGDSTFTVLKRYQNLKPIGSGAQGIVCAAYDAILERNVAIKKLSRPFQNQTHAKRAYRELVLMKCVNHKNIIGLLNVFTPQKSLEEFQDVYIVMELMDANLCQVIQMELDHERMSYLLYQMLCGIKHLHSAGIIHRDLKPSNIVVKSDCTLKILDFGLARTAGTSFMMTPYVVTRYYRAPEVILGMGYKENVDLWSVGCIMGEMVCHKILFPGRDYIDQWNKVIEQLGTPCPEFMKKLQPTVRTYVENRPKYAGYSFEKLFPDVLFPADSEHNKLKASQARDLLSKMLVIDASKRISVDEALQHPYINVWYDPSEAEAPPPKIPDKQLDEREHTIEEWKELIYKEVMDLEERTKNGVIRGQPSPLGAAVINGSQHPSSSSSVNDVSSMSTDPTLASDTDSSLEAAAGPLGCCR

With `O=C(CCCCCCOc1ccc2cc1COC/C=C/COCc1cccc(c1)-c1ccnc(n1)N2)NO`, the Activity worked out at 26% in [1], 0.3% in data set [3] and 0% in data set [7]. The inhibition (as a rule, the drop in the measured response relative to a control, in per cent) in data set [2] was 55%. Besides, the result in [4] was Active. Moreover, the IC50 (commonly the concentration at which inhibition is half-maximal) in [5] was 1080 nM; in data set [8], 80 nM; in data set [9] it was 1090 nM; in data set [10], 4 µM. Besides, the CLint scaled at 3 µM in data set [6] fell in the range of 178 to 272 mL/min/kg.
